As a reminder, the IC50 is the concentration at which inhibition is half-maximal. Low values mean greater potency in that assay, high ones weaker potency in that assay.

Holding throughout (type): functional, cell-based
One experiment concerns SF-268. Briefly: Cytotoxicity against human SF268 cells after 48 hrs by MTT assay. The note with it: SF-268, 48 h. The method, boiled down: (§1)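 Human tumour cells (NCI-H460 lung, MCF-7 breast, SF-268 glioma) exposed to compounds for 48 h in RPMI 1640 with 10% fetal bovine serum; viability read by tetrazolium-based colorimetric MTT assay.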
In general terms: Formazan colour is commonly taken as a measure of viable cells.

In another experiment the test system is NCI-H460. Briefly: Cytotoxicity against human NCI-H460 cells after 48 hrs by MTT assay. Particulars: NCI-H460, 48 h. An outline of the steps: as §1
A further experiment relates to MCF7. Briefly: Cytotoxicity against human MCF7 cells after 48 hrs by MTT assay. The note with it: MCF7, 48 h. An outline of the steps:
as §1

On to `CC1=C[C@@H]2/C=C(\C)CCCC(O)/C=C/C(=O)[C@]23C(=O)N[C@@H](CC(C)C)[C@@H]3[C@@H]1C` (stereo partly drawn), for which the IC50 with SF-268 is 9.5 µM; with NCI-H460, 3.5 µM; in the experiment with MCF7, 5 µM.

`CC1=C[C@@H]2/C=C(\C)CC[C@H](O)[C@@H](O)/C=C/C(=O)[C@]23C(=O)N[C@@H](CC(C)C)[C@@H]3[C@@H]1C` [ASPOCHALASIN C]: the figures for the IC50 in the experiment with SF-268, in the experiment with NCI-H460 and in the experiment with MCF7 were 3.9 µM, 5 µM and 7.7 µM, respectively.

As for `CC1=C[C@@H]2/C=C(\C)CC[C@H](O)[C@H](O)/C=C/C(=O)[C@]23C(=O)N[C@@H](CC(C)C)[C@@H]3[C@@H]1C` [ASPOCHALASIN D], the values for the IC50 with SF-268, in the experiment with NCI-H460 and with MCF7 were 5 µM, 3.4 µM and 5.3 µM, respectively.

Take `CC1=C[C@@H]2/C=C(\C)CC[C@H](O)[C@H](O)[C@@H](O)CC(=O)[C@]23C(=O)N[C@@H](CC(C)C)[C@@H]3[C@@H]1C` [ASPOCHALASIN E]: the IC50 came out at 52.6 µM with SF-268, 31.5 µM in the experiment with NCI-H460 and 30.4 µM in the experiment on MCF7.

On to `CC1=C[C@@H]2/C=C(\C)CC[C@H](O)[C@H](O)/C=C/C(=O)O[C@]23C(=O)N[C@@H](CC(C)C)[C@@H]3[C@@H]1C` [ASPOCHALASIN I], for which the half-inhibitory concentration (IC50) with SF-268 came to 19.9 µM; with NCI-H460 it was 22.1 µM; in the experiment with MCF7, 33.4 µM.

Take `CC1=C[C@@H]2/C=C(\C)CCC[C@H](O)/C=C/C(=O)O[C@]23C(=O)N[C@@H](CC(C)C)[C@@H]3[C@@H]1C` [ASPOCHALASIN J]: the IC50 was 13.4 µM in the experiment on SF-268, 55.2 µM in the experiment with NCI-H460 and 14.9 µM in the experiment on MCF7.

With `CO[C@H]1[C@@H](O)CC/C(C)=C/[C@H]2C=C(C)[C@@H](C)[C@H]3[C@H](CC(C)C)NC(=O)[C@]32C(=O)C[C@@H]1O` [ASPOCHALASIN K], the IC50 in the experiment with SF-268 came out at 19.9 µM; in the experiment with NCI-H460 it was 14.3 µM; in the experiment with MCF7, 13.1 µM.

For the molecule `CC(=O)O[C@H]1C(=O)[C@@]2(C)[C@H]([C@H](OC(=O)c3ccccc3)[C@]3(O)C[C@H](OC(=O)[C@H](O)[C@@H](NC(=O)c4ccccc4)c4ccccc4)C(C)=C1C3(C)C)[C@]1(OC(C)=O)CO[C@@H]1C[C@@H]2O` [PACLITAXEL], the IC50 amounted to 0.0217 µM in the experiment on SF-268 and 0.0095 µM in the experiment on NCI-H460.

These data come from ChEMBL document CHEMBL1146489, “Aspochalasins I, J, and K: three new cytotoxic cytochalasans of Aspergillus flavipes from the rhizosphere of Ericameria laricifolia of the Sonoran Desert” (J Nat Prod, 2004).
